≈ marks a conversion by molar mass, not a printed value.
Columns and labels:
Bacillus cereus [1] = assay: Antimicrobial activity against Bacillus cereus; type: functional
Escherichia coli = assay: Antimicrobial activity against Escherichia coli MC1000 by macrodilution method; type: functional
How it was run: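 Luria-Bertani medium, 30°C, shaking at 200 rpm, 14 h. Macrodilution per NCCLS aerobic criteria, with inoculum 5 × 10^5 cells/ml. DMSO-dissolved compounds were diluted 2-fold through the tubes, with a DMSO control. MIC is the lowest concentration preventing visible growth in triplicate, confirmed periodically by no absorbance at 600 nm.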

Pseudomonas aeruginosa = assay: Antimicrobial activity against Pseudomonas aeruginosa K by macrodilution method; type: functional
How it was run: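 Grown in Luria-Bertani medium at 37°C, shaking at 200 rpm, 16 h. NCCLS macrodilution with 5 × 10^5 cells/ml inoculum. Compounds in DMSO formed a 2-fold tube dilution series, with a control at equal DMSO. MIC was read visually as the lowest growth-preventing concentration in triplicate, periodically confirmed by no detectable A600.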

Bacillus cereus [2] = assay: Antimicrobial activity against Bacillus cereus UW85 by macrodilution method; type: functional
How it was run: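 Tube macrodilution per NCCLS. Strain grown in Luria-Bertani medium, 37°C, shaking at 200 rpm, 16 h. Inoculum 5 × 10^5 cells/ml. DMSO stocks diluted 2-fold through the tubes, with a DMSO-matched control. MIC is the lowest concentration without visible growth in triplicate, occasionally checked as no detectable absorbance at 600 nm.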

Caulobacter vibrioides = assay: Antimicrobial activity against Caulobacter crescentus CB15N by macrodilution method; type: functional
How it was run: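 Peptone-yeast extract medium, 30°C, shaking at 200 rpm, 22 h. NCCLS macrodilution from 5 × 10^5 cells/ml. Compounds in DMSO given as a 2-fold tube series, with a control at the highest DMSO level. Endpoint is the lowest concentration preventing growth in triplicate by eye, periodically confirmed by absence of A600.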

Staphylococcus aureus [3] = assay: Antimicrobial activity against Staphylococcus aureus FRI 100 by macrodilution method; type: functional
How it was run: (§1)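 Static culture in Luria-Bertani medium, 37°C, 14 h. NCCLS macrodilution, inoculum 5 × 10^5 cells/ml. Compounds in DMSO were 2-fold serially diluted through the inoculated tubes, with a DMSO-matched control. MIC is the lowest concentration preventing visible growth in triplicate, periodically confirmed by lack of absorbance at 600 nm.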

Staphylococcus aureus [4] = assay: Antimicrobial activity against Staphylococcus aureus FRI 361 by macrodilution method; type: functional; how it was run: as §1
Enterococcus faecalis = assay: Antimicrobial activity against Enterococcus faecalis 1131 by macrodilution method; type: functional
How it was run: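 Brain heart infusion medium, static, 37°C, 14 h. NCCLS macrodilution, starting inoculum 5 × 10^5 cells/ml. Compounds in DMSO were 2-fold serially diluted across the inoculated tubes, with a matched DMSO control. MIC is the lowest concentration with no visible growth in triplicate, sometimes verified as no detectable A600.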

Bacillus anthracis [5] = assay: Antimicrobial activity against Bacillus anthracis Sterne 7702 by macrodilution method; type: functional
[6] = Toxicity in po dosed female Sherman rat; type: organism-based; conditions: in vivo
[7] = Toxicity in po dosed male Sherman rat; type: organism-based; conditions: in vivo
Bacillus anthracis [8] = assay: Antimicrobial activity against Bacillus anthracis by Etest; type: functional

Oc1ccc(Cl)cc1Cc1cc(Cl)cc(Cc2cc(Cl)ccc2O)c1O gave an MIC (Bacillus cereus [1]) of 0.3 µM (≈ 0.123 µg/mL), an MIC (Escherichia coli) of 5 µM (≈ 2.05 µg/mL) and an MIC (Pseudomonas aeruginosa) of 40 µM (≈ 16.4 µg/mL). The MIC (Bacillus cereus [2]) was 0.3 µM (≈ 0.123 µg/mL), the MIC (Caulobacter vibrioides) was 2.5 µM (≈ 1.02 µg/mL) and the MIC (Staphylococcus aureus [3]) was 0.08 µM (≈ 0.0328 µg/mL). The MIC (Staphylococcus aureus [4]) was 0.6 µM (≈ 0.246 µg/mL), the MIC (Enterococcus faecalis) was 1.3 µM (≈ 0.533 µg/mL) and the MIC (Bacillus anthracis [5]) was 0.3 µM (≈ 0.123 µg/mL).
For Oc1ccc(Cl)cc1Cc1cc(Cl)cc(Cc2cc(Cl)cc(Cc3cc(Cl)cc(Cc4cc(Cl)ccc4O)c3O)c2O)c1O, the MIC (Escherichia coli) was > 80 µM, the MIC (Pseudomonas aeruginosa) was > 80 µM and the MIC (Bacillus cereus [2]) was 0.3 µM (≈ 0.207 µg/mL). It also gave an MIC (Caulobacter vibrioides) of 5 µM (≈ 3.45 µg/mL), an MIC (Staphylococcus aureus [3]) of 5 µM (≈ 3.45 µg/mL) and an MIC (Staphylococcus aureus [4]) of 5 µM (≈ 3.45 µg/mL). For the same compound, the MIC (Enterococcus faecalis) was 0.6 µM (≈ 0.415 µg/mL) and the MIC (Bacillus anthracis [5]) was 1.3 µM (≈ 0.898 µg/mL).
With Oc1ccc(Cl)cc1Cc1cc(Cl)cc(Cc2cc(Cl)cc(Cc3cc(Cl)ccc3O)c2O)c1O the MIC (Escherichia coli) was > 80 µM, the MIC (Pseudomonas aeruginosa) was > 80 µM and the MIC (Bacillus cereus [2]) was 0.08 µM (≈ 0.044 µg/mL). For the same compound, the MIC (Caulobacter vibrioides) was 0.3 µM (≈ 0.165 µg/mL), the MIC (Staphylococcus aureus [3]) was 0.16 µM (≈ 0.088 µg/mL) and the MIC (Staphylococcus aureus [4]) was 0.3 µM (≈ 0.165 µg/mL). It also gave an MIC (Enterococcus faecalis) of 0.3 µM (≈ 0.165 µg/mL) and an MIC (Bacillus anthracis [5]) of 0.16 µM (≈ 0.088 µg/mL).
Work on Oc1ccc(Cl)cc1Cc1cc(Cl)ccc1O [DICHLOROPHEN] yielded an LD50 [6] of 1680 mg/kg, an LD50 [7] of 1510 mg/kg and an MIC (Escherichia coli) of 160 µM (≈ 43.1 µg/mL). The MIC (Pseudomonas aeruginosa) was > 320 µM, the MIC (Bacillus cereus [2]) was 10 µM (≈ 2.69 µg/mL) and the MIC (Caulobacter vibrioides) was 20 µM (≈ 5.38 µg/mL). It also gave an MIC (Staphylococcus aureus [3]) of 20 µM (≈ 5.38 µg/mL), an MIC (Staphylococcus aureus [4]) of 20 µM (≈ 5.38 µg/mL) and an MIC (Enterococcus faecalis) of 80 µM (≈ 21.5 µg/mL). It also gave an MIC (Bacillus anthracis [5]) of 5 µM (≈ 1.35 µg/mL).
Work on CC1(C)S[C@@H]2[C@H](NC(=O)Cc3ccccc3)C(=O)N2[C@H]1C(=O)O [PENICILLIN G] yielded an MIC (Bacillus anthracis [8]) of 0.02 µM (≈ 0.00669 µg/mL).
CN(C)[C@@H]1C(O)=C(C(N)=O)C(=O)[C@@]2(O)C(O)=C3C(=O)c4c(O)cccc4[C@@](C)(O)[C@H]3C[C@@H]12 [TETRACYCLINE] gave an MIC (Bacillus anthracis [8]) of 0.07 µM (≈ 0.0311 µg/mL).

— ChEMBL document CHEMBL1671706 (Antimicrob Agents Chemother, 2010)
